Experiments:
interleukin-12 (IL-12) = conditions: after stimulation with LPS; cited from earlier work
h-15-LOX-1 = biological target: T1, h-15-LOX-1 (Homo sapiens, UniProt P16050); assay: Human 15-LOX-1 screening UV assay; assay type: biochemical; conditions: for h-15-LOX-1 inhibition (result in words): SAR comparison, Figure 3, up to 50 μM
T1 sequence (P16050 1-662): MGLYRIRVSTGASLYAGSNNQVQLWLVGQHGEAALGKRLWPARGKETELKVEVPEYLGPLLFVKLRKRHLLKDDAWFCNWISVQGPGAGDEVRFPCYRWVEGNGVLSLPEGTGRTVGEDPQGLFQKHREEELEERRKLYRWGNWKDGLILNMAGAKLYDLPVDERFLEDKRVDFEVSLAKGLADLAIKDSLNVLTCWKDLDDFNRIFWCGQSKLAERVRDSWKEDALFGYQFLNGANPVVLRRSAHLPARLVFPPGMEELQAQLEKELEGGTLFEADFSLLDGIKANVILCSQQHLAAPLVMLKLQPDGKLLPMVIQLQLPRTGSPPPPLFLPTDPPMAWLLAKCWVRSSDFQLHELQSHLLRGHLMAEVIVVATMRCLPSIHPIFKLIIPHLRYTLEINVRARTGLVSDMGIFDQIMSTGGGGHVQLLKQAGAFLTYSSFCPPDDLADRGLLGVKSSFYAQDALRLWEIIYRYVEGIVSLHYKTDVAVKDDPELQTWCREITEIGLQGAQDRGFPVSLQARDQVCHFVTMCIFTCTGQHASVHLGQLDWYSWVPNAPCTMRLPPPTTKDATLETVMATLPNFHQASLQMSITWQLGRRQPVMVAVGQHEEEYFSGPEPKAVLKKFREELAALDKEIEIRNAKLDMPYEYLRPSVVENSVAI

[1] = tested on: interleukin expression in precision-cut lung slices (PCLS); assay: Gene expression by RT-qPCR in LPS/IFNγ-stimulated precision-cut lung slices; assay type: cell-based, mouse; conditions: 20 h with 10 μM linoleic acid, LPS/IFNγ last 4 h
[2] = tested on: precision-cut lung slices (PCLS); conditions: LDH release, 1-500 nM with 10 μM linoleic acid for 20 h
[3] = tested on: interleukin expression in RAW 264.7 cells; assay: Gene expression by RT-qPCR in LPS/IFNγ-stimulated RAW 264.7 cells; assay type: cell-based, murine; conditions: RAW 264.7, 20 h with 10 μM linoleic acid, LPS/IFNγ last 4 h
Summary of the method: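 Murine macrophages (passage 7–16) in DMEM-GlutaMAX with 10% heat-inactivated FBS, extra 2 mM GlutaMAX and penicillin/streptomycin at 37 °C, 5% CO2, seeded at 20,000 cells/cm2 one day before. Test compound 1–500 nM (final) with 10 μM linoleic acid for 20 h; 10 ng/ml LPS and IFNγ for the last 4 h. Cells were DPBS-washed and total RNA isolated for RT-qPCR. Results are fold change versus the LPS/IFNγ/linoleic acid control.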

c1ccc2c(c1)SCc1c-2[nH]c2ccccc12 [PD-146176]
effect on interleukin-12 (IL-12) (interleukin-12 (IL-12)): downregulation of interleukin-12 (IL-12)

CCOC(=O)c1c(C=O)c2ccc(Cl)cc2n1C [Compound 3, Ethyl 6-chloro-3-formyl-1-methyl-1H-indole-2-carboxylate]
inhibition at 50 µM (h-15-LOX-1; read-out: inhibition of the enzyme activity at 50 μM): < 50%

O=Cc1c(C(=O)O)[nH]c2cc(Cl)ccc12 [Compound 7, 6-chloro-3-formyl-1H-indole-2-carboxylic acid]
h-15-LOX-1 inhibition (result in words) (h-15-LOX-1): inactive

O=Cc1c(Cl)[nH]c2cc(Cl)ccc12 [Compound 4]
h-15-LOX-1 inhibition (result in words) (h-15-LOX-1): inactive

O=Cc1c[nH]c2cc(Cl)ccc12 [Compound 5]
h-15-LOX-1 inhibition (result in words) (h-15-LOX-1): inactive

CC(C)(C)OC(=O)c1cc2ccc(Cl)cc2[nH]1 [Compound 8, tert-butyl 6-chloro-1H-indole-2-carboxylate]
h-15-LOX-1 inhibition (result in words) (h-15-LOX-1): inactive

CCOC(=O)c1[nH]c2cc(Cl)ccc2c1C(=O)C[C@@H](C)CCCC(C)C [Compound 14d, (S)-ethyl 6-chloro-3-(3,7-dimethyloctanoyl)-1H-indole-2-carboxylate]
IL-1β gene expression [1]: small but significant downregulation | IL-6 gene expression [1]: small but significant downregulation | IL-10 gene expression [1]: upregulated | IL-12 gene expression [1]: remained unchanged | concentration not affecting PCLS viability [2]: ≤ 500 nM | IL-1β gene expression [3]: did not change | IL-6 gene expression [3]: did not change | IL-12 gene expression [3]: did not change
